Test results as given in ChEMBL document CHEMBL5030521, “Design, Synthesis, and Characterization of Novel sn-1 Heterocyclic DAG-Lactones as PKC Activators” (J Med Chem, 2021).
Activity calls are given as the source filed them.

Assays:
[1] = target: T1, Protein kinase C epsilon type (Homo sapiens) (UniProt Q02156); assay: Activation of GFP-fused PKCepsilon in HeLa cells assessed as translocation of PKCepsilon from cytosol to membrane measured after 30 mins by DAPI staining based fluorescence microscopy; assay type: subcellular
T1 sequence (whole entry): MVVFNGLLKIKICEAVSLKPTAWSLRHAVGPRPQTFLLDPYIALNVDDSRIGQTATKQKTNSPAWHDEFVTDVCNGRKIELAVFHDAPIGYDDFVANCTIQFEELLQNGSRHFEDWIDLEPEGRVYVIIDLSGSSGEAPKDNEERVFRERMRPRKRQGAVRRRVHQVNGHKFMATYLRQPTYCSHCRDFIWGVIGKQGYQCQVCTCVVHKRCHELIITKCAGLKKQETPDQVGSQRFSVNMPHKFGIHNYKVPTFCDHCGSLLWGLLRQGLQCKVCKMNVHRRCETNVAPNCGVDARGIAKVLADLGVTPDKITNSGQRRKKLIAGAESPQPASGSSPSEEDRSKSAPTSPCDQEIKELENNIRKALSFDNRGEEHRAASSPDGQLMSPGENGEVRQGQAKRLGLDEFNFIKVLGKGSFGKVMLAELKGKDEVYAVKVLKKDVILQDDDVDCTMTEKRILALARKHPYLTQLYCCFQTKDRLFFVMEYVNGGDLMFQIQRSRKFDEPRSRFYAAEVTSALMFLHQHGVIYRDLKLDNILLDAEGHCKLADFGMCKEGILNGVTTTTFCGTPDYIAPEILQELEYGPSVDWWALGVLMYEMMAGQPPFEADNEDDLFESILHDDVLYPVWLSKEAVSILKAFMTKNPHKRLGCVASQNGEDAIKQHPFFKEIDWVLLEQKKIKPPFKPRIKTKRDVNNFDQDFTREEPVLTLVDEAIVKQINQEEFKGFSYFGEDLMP
How it was run: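 HeLa cells transfected with pEGFP-N1-PKCε, plated on coverslips, serum-starved 24 h after 24 h, then treated 30 min; methanol-fixed, DAPI counterstained, imaged by fluorescence microscopy. Membrane/cytosol ratio from line intensity profiles across ~10–15 cells/group, operator blinded; mean ± SD; PMA 100 nM as control.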

[2] = target: T2, Protein kinase C alpha type (Homo sapiens, UniProt P17252); assay: Activation of GFP-fused PKCalpha in HeLa cells assessed as […] from cytosol to membrane measured after 30 mins by DAPI staining based fluorescence microscopy; assay type: subcellular; conditions: filed as activator
How it was run: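 HeLa cells (5 × 10^4) transfected with pEGFP-N1-PKCα or -PKCε, plated on coverslips; after 24 h serum-starved 24 h, then treated 30 min. Methanol-fixed, DAPI-counterstained, imaged by fluorescence microscopy. Line scans across cytoplasm (~10–15 cells/group) give membrane/cytosol fluorescence ratio; operator blinded; mean ± SD.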

[3] = target: T1, Protein kinase C epsilon type (Homo sapiens); assay: Displacement of [3H]-PDBu from recombinant human PKCepsilon at 10 uM by scintillation counter method relative to control
How it was run: (§1)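 Competition of 2 nM [3H]PDBu by test ligand at a single fixed concentration (value in line); 50 mM Tris-HCl pH 7.4, 100 μg/mL porcine brain phosphatidylserine, 5 mg/mL bovine IgG, 0.003% Tx-100, 20 ng/tube enzyme; 0.1 mM Ca2+ for PKCα, 1 mM EGTA for PKCε. 5 min at 37 °C, PEG precipitation, bound and free counted separately; nonspecific with 10 μM cold PDBu; triplicates.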

[4] = target: T2, Protein kinase C alpha type; assay: Displacement of [3H]-PDBu from recombinant human PKCalpha at 30 uM by scintillation counter method relative to control; how it was run: as §1
[5] = target: T1, Protein kinase C epsilon type (Homo sapiens); assay: Displacement of [3H]-PDBu from recombinant human PKCepsilon at 30 uM by scintillation counter method relative to control; how it was run: as §1
[6] = test system: A549; assay: Induction of ruffle formation in human A549 cells at 1 microM incubated for 30 mins using phalloidin-rhodamine staining based microscopic analysis; assay type: functional, cell-based
How it was run: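 Serum-starved (24 h) A549 cells at low confluence on coverslips treated 30 min at 1 μM; fixed in 4% formaldehyde, F-actin stained with phalloidin-rhodamine, DAPI nuclei. Five random fields scored; ruffle area per cell by intensity thresholding.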

[7] = test system: A549; assay: Induction of ruffle formation in human A549 cells transfected with PKCepsilon siRNA at 1 microM incubated for 30 mins using phalloidin-rhodamine staining based microscopic analysis; assay type: functional, cell-based
How it was run: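 A549 cells transfected with PKCε siRNA duplexes (two sequences) or nontarget control; 48 h later treated 1 μM for 30 min, formaldehyde-fixed, phalloidin-rhodamine stained; ruffle area/cell by intensity thresholding. Knockdown checked by Q-PCR mRNA and Western blot.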

[8] = target: T3, Protein kinase C epsilon type (Homo sapiens, UniProt Q02156); assay: Displacement of [3H]-PDBu from recombinant human PKCepsilon by scintillation counter method
T3 sequence (Q02156 whole entry): T1 sequence (whole entry)
How it was run: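 PKCε with 2 nM [3H]PDBu plus increasing competitor concentrations, in 50 mM Tris-HCl pH 7.4, 100 μg/mL phosphatidylserine, 1 mM EGTA, 5 mg/mL bovine IgG, 0.003% Tx-100, 20 ng/tube enzyme; 37 °C 5 min, then PEG precipitation and counting of pellet and supernatant. Nonspecific binding from 10 μM unlabeled PDBu. Ki derived from competition-curve ID50; mean ± SEM of three experiments, triplicate points.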

[9] = target: T2, Protein kinase C alpha type; assay: Displacement of [3H]-PDBu from recombinant human PKCalpha by scintillation counter method
How it was run: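 [3H]PDBu (2 nM) competition with increasing ligand in 50 mM Tris-HCl pH 7.4, 100 μg/mL porcine brain phosphatidylserine, 0.1 mM Ca2+ (PKCα), 5 mg/mL bovine IgG, 0.003% Triton X-100, 20 ng enzyme/tube; nonspecific with 10 μM PDBu. 37 °C 5 min, PEG precipitation, bound and free counted by scintillation. Triplicates; Ki from ID50; three experiments, mean ± SEM.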

CCCCCCCCCCCCCC(=O)O[C@@H]1[C@@H](C)[C@@]2(O)[C@@H](C=C(CO)C[C@]3(O)C(=O)C(C)=C[C@@H]23)[C@@H]2C(C)(C)[C@]12OC(C)=O
Activity [1]: inactive
Activity [2]: Active

Cc1ccc(-c2cn(CC3(CO)C/C(=C\CC(CC(C)C)CC(C)C)C(=O)O3)nn2)cc1 (centres undefined)
Activity [1]: inactive
inhibition [3]: 17%

CC(C)=C1CC(CO)(Cn2nnc(-c3ccccc3)n2)OC1=O (centres undefined)
Activity [1]: inactive
inhibition [4]: 23.5%

CC(C)CC(C/C=C1\CC(CO)(Cn2nnc(-c3ccccc3)n2)OC1=O)CC(C)C (centres undefined)
inhibition [5]: 69.2%
inhibition [4]: 37.5%

CC(C)CC(C/C=C1\CC(CO)(COC(=O)C(C)(C)C)OC1=O)CC(C)C (centres undefined)
Activity [6]: Active
Activity [7]: inactive
fold change (FC) ([1]; filed as activator): 43
Ki [8]: 1.89 nM
Ki [9]: 23.6 nM

Cc1cc(OCC2(CO)C/C(=C\CC(CC(C)C)CC(C)C)C(=O)O2)no1 (centres undefined)
Activity [7]: inactive
Ki [8]: 33.6 nM
Ki [9]: 79.3 nM

CC(C)=C1CC(CO)(Cn2cc(-c3ccc(C)cc3)nn2)OC1=O (centres undefined)
Activity [1]: inactive
inhibition [4]: 11.7%

CC(C)=C1CC(CO)(COc2cc(C)on2)OC1=O (centres undefined)
inhibition [4]: 31.3%
